Lmaj promast – reduces viability of Leishmania major promastigotes. resazurin fluorescence viability. inhibition, % at 10 µM. 200,000 compounds, 9% hits. AID 1063; in the data active = inhibition above about 50%;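 note: promastigotes grown with compound for 44 hours at 28 °C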
UPR XBP1 act – adaptive UPR (XBP1) activation; CHO-XBP1 luciferase reporter, IRE1-XBP1 UPR activation, luminescence; percent of tunicamycin response, DMSO as zero; activation, % at 20 µM; 330,000 compounds, 0.33% hits; AID 463104;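 active = versus positive control, 20 µM dose yields 30% or more activation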;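 note: 100% = tunicamycin at 10 µg/mL and 0% = DMSO only wells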
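Material: CHO cell line with stable XBP1 luciferase reporter; buffer or medium: F12 medium containing 10% fetal bovine serum; compound: single point, 20 µM final compound, 1% DMSO; incubation: 6 h treatment, 37 °C; measured by: glow luminescence from Steady-Glo reagent; evaluation: activation, % of tunicamycin; control set: tunicamycin high, DMSO low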
CHOP UPR activ – activators of apoptotic arm of unfolded protein response (CHOP). activation, % at 10 µM. AID 449763. CHO-CHOP luciferase reporter, UPR activation, luminescence; percent of tunicamycin response over DMSO baseline. 330,000 compounds, 0.34% hits;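 active = at 10 µM dose, activation of 40% or more, normalized to positive control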;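 note: 100% = tunicamycin at 10 µg/mL and 0% = DMSO alone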
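Assay system: CHO cells with stable CHOP pathway luciferase reporter; Buffer or medium: F12 plus 10% serum; Times: 16-18 h cell attachment, then 6 h compound exposure, 37 °C; Signal: luciferase luminescence; Read-out basis: percent activation relative to tunicamycin control; Control set: tunicamycin high control, DMSO low control.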
T cruzi repl – T. cruzi replication inhibition; inhibition, % (test concentration not listed); 300,000 compounds, 1.4% hits; T. cruzi beta-gal in NIH3T3, luminescence, 90 h;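 active = mean inhibition across valid replicates above about 55%, limit read from the data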;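 note: signal also drops with host cell toxicity which is not excluded here; 0% = plate median of DMSO wells and 100% = zero luminescence signal; higher percent means less beta-gal luminescence so fewer parasites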
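System: NIH/3T3 fibroblasts plus reporter T. cruzi. Medium: DMEM plus 2% FBS. Probe or stimulus: 5000 reporter trypomastigotes per well. Compound: single 50 nL compound addition per well in DMSO. Incubation: co-culture of at least 90 h after 3 h attachment. Detection: GalScreen β-gal luminescence, detergent lysis, 60 min. Evaluation: parasite load inhibition, %.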
Dynein transport – dynein cargo transport inhibition | 3617.4 mouse cells, GR-EGFP nuclear translocation imaging; test concentration mostly 20 µM; stimulated with dexamethasone, 1 µM; hits give low values | z-score, hits read low | 220,000 compounds, 0.47% hits;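 active = plate z-score of nuclear minus cytoplasmic receptor signal below a set negative limit, without overly bright fluorescence or cell loss, cut at about -3.5 in these data, passing the limit was not always enough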;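 note: z-score of nuclear minus cytoplasmic ring GR-EGFP intensity difference per well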
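Schedule: 48 h induction, then 1 h compound, then 30 min agonist, 37 °C. Buffer or medium: tetracycline-free induction medium containing charcoal-stripped FBS. Reagent: 1.0 µM final dexamethasone stimulus. Evaluation: nuclear versus cytoplasmic GR-EGFP signal, averaged per well. Signal: high-content fluorescence imaging after fixation.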
CHOP inhibitor – blocks CHOP induction under ER stress; CHO-K1 CHOP-promoter luciferase, tunicamycin-induced, 15-18 h; inhibition, % at 10 µM; 220,000 compounds, 3.8% hits;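 active = compounds that reduced the stress-induced luciferase reporter signal by more than about 70% of percent inhibition, limit read from the data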;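 note: 0% = tunicamycin plus vehicle and 100% = wells without tunicamycin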
Active calls of the source: *; . = not tested or not shown; ! = not confirmed by another sample. Only a selection was taken, and hits are over-represented in it overall.

SMILES	Lmaj promast	UPR XBP1 act	CHOP UPR activ	T cruzi repl	Dynein transport	CHOP inhibitor
CCC(C)NCCOCCSc1ccc(Cl)cc1 (stereo unspecified)	97*	1	0	31	-0.86	-7
N=c1c2c(-c3ccccc3)c(-c3ccccc3)n(Cc3ccco3)c2ncn1CCCO	.	1	2	65*	-0.96	-22
CCCCC1(c2ccc(F)cc2)NC(=O)N(CC(=O)N2CCN(C(=O)c3ccco3)CC2)C1=O (stereo unspecified)	.	-2	-1	0	.	.
COc1cc(CNCCc2ccccc2)cc(Br)c1OCC(=O)Nc1ccccc1C	100*	3	-2	50	0.5	60
O=S(=O)(c1ccc(-c2csc(=Nc3ccccc3)n2CCCN2CCOCC2)cc1)N1CCOCC1	94*	0	0	21	-0.58	39
O=C(N/N=C/c1ccc([N+](=O)[O-])o1)c1ccccc1-n1cccc1	.	-1	4	67*	.	.
CC(C)[C@@H](NC(=O)C1CCC(CNC(=O)[C@H](Cc2ccccc2)NC(=O)OC(C)(C)C)CC1)C(=O)O (stereo partly specified)	.	.	.	-10	.	.
C[C@@H]1C(=O)NC2=Nc3cccc(Cl)c3CN21	.	.	.	.	.	-17
COc1ccc(C2SCCN2C(=S)Nc2ccc(F)cc2)cc1 (stereo unspecified)	22	-2	-1	-73	-0.73	20
O=C(NC(Cc1ccccc1)C(=O)O)c1cccnc1Cl (stereo unspecified)	.	-4	1	4	.	.
CCCn1c2ccc(/C(C)=N\O)cc2c2cc(/C(C)=N/O)ccc21	59*	7	-3	4	-0.79	14
CN(CCOc1ccccc1)CC(=O)Nc1ccc(S(=O)(=O)N2CCCC2)cc1	.	-3	1	57*	-0.58	5
CC1CCN(CCc2nc3cc(NC(=O)COc4ccc(Cl)cc4)ccc3n2C)CC1	.	-4	2	30	.	.
N/C(=N\OC(=O)/C=C/c1ccc(Br)cc1)c1ccccn1	77*	-3	4	-26	-0.026	26
O=S(=O)(Nc1ccccn1)c1ccc(Cl)c2ccccc12	-4	-3	1	0	0.28	19
COc1ccccc1NS(=O)(=O)c1cccc(NC(=O)c2sc3ccccc3c2Cl)c1	95*	-2	-1	78*	0.6	37
CCOC(=O)Cn1nc(-c2ccc(F)cc2)cc(Cc2ccccc2)c1=O	.	-4	-2	18	.	.
COc1ccc(CC(=O)NNC(=O)c2cnccn2)cc1	-6	-6	-2	-2	0.3	9
CCCCC(=O)NC(c1ccc(Cl)cc1)c1ccc2cccnc2c1O (stereo unspecified)	.	-4	2	71*	.	.
Cc1ccc(S(=O)(=O)Oc2cc(N)c3c(n2)CCC3)cc1	.	1	1	-5	-0.49	9
CCN(CC)CCNCc1ccc(-c2ccc(Cl)cc2)o1	91*	1	-3	31	-0.42	82*
O=c1n(Cc2ccccc2F)c2ccccc2n1Cc1ccccc1F	10	-1	0	12	-1.3	74*
COc1ccc2nc(NC(=O)C3CCN(S(=O)(=O)c4cccnc4)CC3)sc2c1	54*	1	-3	38	1.8	43
COc1cccc(/C=N/NC(=O)c2c(-c3ccccc3)noc2C)c1O	95*	-3	-4	-7	-1.5	53
Clc1ccccc1OCCN1CCCCC1	88*	-2	1	-7	0.04	25
SMILES	Lmaj promast	UPR XBP1 act	CHOP UPR activ	T cruzi repl	Dynein transport	CHOP inhibitor
Cc1cccc(NC(=O)c2sc(Cl)nc2C)c1C	-2	1	3	-13	0.44	-11
CCN(Cc1ccncc1)C(=O)c1ccc(Br)o1	.	-1	-1	-5	.	.
Cc1cn(C2CC(OC(=O)C(C)C)C(CO)O2)c(=O)[nH]c1=O (stereo unspecified)	.	-2	-3	.	.	.
CC(C(=O)NCCc1ccc(Cl)cc1)n1c(=O)c2cccn2c2cccnc21 (stereo unspecified)	.	-3	2	7	.	.
CN(CCCCCCCCC(=O)/C=N/O)Cc1ccccc1	87*	1	-1	44	-0.36	21
CC1(C)Cc2c(c(N3CCOCC3)nc3sc(C(=O)Nc4ccccc4)c(N)c23)CO1	.	4	28	12	.	.
O=C(COc1cc(F)ccc1[N+](=O)[O-])Nc1cccc(S(=O)(=O)NC2=NCCC2)c1	.	0	-1	.	.	.
COc1cc(CNCCc2ccc(F)cc2)ccc1OCc1ccc(Cl)nc1	100*	-2	1	40	2.6	-5
CN(CC(=O)Nc1ccc(S(=O)(=O)N2CCCC2)cc1)Cc1cccc(Cl)c1Cl	99*	0	1	4	-0.34	37
COc1cc(/C=C/C(=O)Nc2ccc(C(C)=O)cc2)cc(OC)c1OC	69*	-1	2	-13	0.29	2
CCOC(=O)N1CCN(S(=O)(=O)c2ccc(C)cc2)CC1	.	-3	-2	-9	.	.
COc1ccccc1N=Cc1nc(-c2ccccc2)oc1OC(C)=O	2	2	-1	-2	-3.5	45
CCCC(=O)NC(c1ccc2c(c1)OCO2)c1cc(Cl)c2cccnc2c1O (stereo unspecified)	99*	3	0	56*	0.5	67
CCc1cccc2c(SCC(=O)NCC3CCCO3)nc(-c3ccc(F)cc3)nc12 (stereo unspecified)	0	0	2	-15	-0.4	79*
Cc1cc(N2CCOCC2)nc(NCc2ccccc2)n1	9	-3	3	13	-0.69	33
Cc1nn(C)c(C)c1/C=N/NC(=O)c1csc2ccccc12	-3	2	3	12	-0.57	34
O=C(COC(=O)/C=C/c1ccc(Cl)cc1Cl)NCC1CCCO1 (stereo unspecified)	.	0	-1	.	.	.
CC1=C(C#N)C(c2cccnc2)C2=C(CC(c3ccc(Cl)cc3)CC2=O)N1 (stereo unspecified)	100*	0	0	60*	-0.84	12
CC(=O)Nc1cccc(-c2cc(C)c3cc4c(cc3n2)OCO4)c1	.	6	4	8	.	.
CCC(C)n1c(/C=C/c2ccccc2)nc2ccccc21 (stereo unspecified)	93*	2	-1	20	1	18
CN(C)CC/C=C1\c2ccccc2Sc2ccc(Cl)cc21	64*	-1	-1	31	-0.2	26

High-throughput results deposited in PubChem by several laboratories.
